Data from PubChem BioAssay AID602225 (Southern Research Specialized Biocontainment Screening …, 2012).
Records with an inconclusive call do not appear. Active and inactive are the calls of the source.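 The calls were made as follows: active = viability below 80% at one or more tested concentrations, meaning the compound is toxic to the cells; inconclusive = replicate runs disagree on whether viability fell below 80%; inactive = viability of 80% or more at every dose.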

What was measured:
[1] = viability of Vero E6 cells under compound – set 2, cytotoxicity control for PfM18AAP inhibitor project, dose response (AID 602225); settings: Vero E6 viability, CellTiter-Glo luminescence, 72 h; at 50 µM (top of the series)
Procedure, shortened: (§1)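 Assay system: Vero E6 cells; quantity: 3000 cells/well; medium: E-MEM supplemented with 10% fetal bovine serum; compound: 10-point dose series in 2-fold dilution steps; incubation: 72 h compound exposure at 37 °C, 5% CO2; measured by: CellTiter-Glo luminescence; evaluation: % viability and fitted CC50; benchmarks: DMSO vehicle-treated cell wells as reference controls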

[2] = system: Vero E6 viability, CellTiter-Glo luminescence, 72 h; test: as above
Procedure, shortened: as §1

**Q.** For `Oc1ccc(CCNc2ccnc3ccccc23)cc1O`, which viability [1] is on record?
**A.** 100% (inactive)

**Q.** For `CN1CCN(c2nc(-c3ccc(O)c(O)c3)cs2)CC1`, which viability [1] is on record?
**A.** 102% (inactive)

**Q.** With `CCc1ccc(NC(=O)Cc2nc(-c3ccc(O)c(O)c3)cs2)cc1` as the compound, how does the CC50 [2] read?
**A.** 28.7 µM

**Q.** With `COc1ccc(CCNc2c3ccccc3nc3ccccc23)cc1OC` as the compound, how does the CC50 [2] read?
**A.** 13.9 µM

**Q.** With `COc1ccc(CCCN2CCN(C)CC2)cc1OC` as the compound, how does the viability [1] read?
**A.** 100% (inactive)

**Q.** For `Oc1ccc(CCNc2c3ccccc3nc3ccccc23)cc1O`, which CC50 [2] is on record?
**A.** 30.9 µM

**Q.** With `Oc1ccc(-c2csc(Nc3ncccn3)n2)cc1O` as the compound, how does the viability [1] read?
**A.** 90.7% (inactive)

**Q.** With `COc1ccc(CCNC(c2ccccc2)c2ccccc2)cc1OC` as the compound, how does the CC50 [2] read?
**A.** 32.6 µM

**Q.** For `CN1CCN(CCc2ccc(O)c(O)c2)CC1`, which viability [1] is on record?
**A.** 103% (inactive)

**Q.** With `CN1CCN(CCCc2ccc(O)c(O)c2)CC1` as the compound, how does the viability [1] read?
**A.** 93.4% (inactive)

**Q.** For `COc1ccc(CCN(C)c2c3ccccc3nc3ccccc23)cc1OC`, which CC50 [2] is on record?
**A.** 27.8 µM
